Measured values: ChEMBL document CHEMBL1148199, “Synthesis, conformational analysis, and cytotoxicity of new analogues of the natural cyclodepsipeptide jaspamide” (J Nat Prod, 2004)
≈ marks a conversion by molar mass, not a printed value. Calls of active or inactive are those of the source. The rule behind the calls is not given here.

How the values were obtained:
A10 [1] = assay: Effect on cell morphology in rat A10 cells assessed microtubule depolymerization by immunofluorescence assay; assay type: functional, cell-based
In short: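 Near-confluent A-10 cells on glass coverslips treated with compounds at micromolar amounts for 24 h. Microtubules immunostained with monoclonal anti-β-tubulin followed by fluorescein-conjugated anti-mouse IgG and examined for changes in the microtubule network.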

MCF7 = assay: Antiproliferative activity against human MCF7 cells after 48 hrs by SRB assay; conditions: MCF7, 48 h
T-24 = assay: Antiproliferative activity against human T24 cells after 48 hrs by SRB assay; assay type: functional, cell-based; conditions: T-24, 48 h
In short: (§1)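 Human cell lines (T24 bladder carcinoma, MCF-7, NCI/ADR) kept in RPMI-1640 with 10% FBS and 50 μg/mL gentamycin at 37 °C, 5% CO2. Plated at ~15% confluency and left 24 h to attach. Treated in triplicate with varying concentrations for 48 h. Survival measured by sulforhodamine B binding as % of control cultures. IC50 is the concentration giving 50% inhibition of proliferation.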

A10 [2] = assay: Antiproliferative activity against rat A10 cells after 48 hrs by SRB assay; assay type: cell-based; conditions: A10, 48 h
In short: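 A-10 rat aortic smooth muscle cells kept in α-MEM with 10% FBS and 50 μg/mL gentamycin at 37 °C, 5% CO2. Seeded at ~15% confluency, 24 h recovery, then triplicate 48 h exposure to a concentration series. SRB binding read against control cultures. IC50 is the concentration causing 50% inhibition of proliferation.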

A10 [3] = assay: Effect on cell morphology in rat A10 cells assessed as microfilaments depolymerization by immunofluorescence assay; assay type: functional, cell-based
In short: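 A-10 rat smooth muscle cells grown to near-confluency on glass coverslips and exposed to compounds at micromolar amounts for 24 h. Jaspamide served as positive control. Microfilaments stained with monoclonal anti-β-actin, then fluorescein-conjugated anti-mouse IgG. Read-out: actin aggregation and cellular aberrations such as binucleated cells.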

[4] = Antiproliferative activity against multidrug-resistant human NCI/ADR cells expressing p-glycoprotein after 48 hrs by SRB assay; assay type: functional, cell-based; conditions: NCI/ADR-RES; in short: as §1
A10 [5] = assay: Effect on cell morphology in rat A10 cells assessed as actin aggregation at 0.85 nM by immunofluorescence assay; assay type: functional, cell-based
In short: (§2)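 A-10 rat aortic smooth muscle cells were grown to near-confluency on glass coverslips and treated for 24 h. Microfilaments were stained with monoclonal anti-β-actin followed by fluorescein-conjugated anti-mouse IgG. Actin aggregation was scored by immunofluorescence microscopy. Microtubules were stained in parallel samples with anti-β-tubulin and the same secondary antibody.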

A10 [6] = assay: Effect on cell morphology in rat A10 cells assessed as actin aggregation at 23 nM by immunofluorescence assay; assay type: functional, cell-based; in short: as §2

Row | IC50 (MCF7) [µg/mL] | Structure (SMILES) | Activity (A10 [1]) | IC50 (T-24) [µg/mL] | IC50 (A10 [2]) [µg/mL] | Activity (A10 [3]) | IC50 [4] [µg/mL] | Activity (A10 [5]) | Activity (A10 [6])
1 | 1.8 (≈ 3.83 µM) | CC(C)[C@@H]1NC(=O)[C@@H](Cc2c[nH]c3ccccc23)NC(=O)[C@H](C)NC(=O)CCCCCNC1=O | inactive | 10.3 (≈ 21.9 µM) | 2 (≈ 4.26 µM) | inactive | 12.5 (≈ 26.6 µM) |  | 
2 | > 100 | CC(C)[C@@H]1NC(=O)[C@@H](Cc2c[nH]c3ccccc23)NC(=O)[C@H](C)NC(=O)CCCCCCCNC1=O | inactive | > 100 | > 100 | inactive | > 100 |  | 
3 | 3 (≈ 5.7 µM) | CC(C)[C@@H]1NC(=O)[C@@H](Cc2c[nH]c3ccccc23)NC(=O)[C@H](C)NC(=O)CCNC(=O)CCCCNC1=O | inactive | 19 (≈ 36.1 µM) | 4.3 (≈ 8.17 µM) | inactive | 24 (≈ 45.6 µM) |  | 
4 |  | C/C1=C\[C@H](C)C[C@H](C)OC(=O)C[C@H](c2ccc(O)cc2)NC(=O)[C@@H](Cc2c(Br)[nH]c3ccccc23)N(C)C(=O)[C@H](C)NC(=O)[C@@H](C)C1 |  |  |  |  |  | Active | Active
